This note sets out measurements from ChEMBL document CHEMBL2203028, “SAR and Lead Optimization of an HIV-1 Vif-APOBEC3G Axis Inhibitor” (ACS Med Chem Lett, 2012).

A word on the pIC50: it is −log10 of the IC50, conventionally taken in molar units.

Data set [1] can be described thus: (§1) Inhibition of X4 tropic HIV-1 LAI Vif infected in H9 cells assessed as inhibition of viral replication incubated for 10 to 15 days measured on every second day by reverse transcriptase assay. The data set is classed as cell-based, Human immunodeficiency virus 1. To be noted: for pIC50: Human immunodeficiency virus 1, LAI, H9, read-out: IC50. In short, it runs like this:
(§2)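 Cells (2 x 10⁵/well) were pretreated overnight with 1 to 50 µM compound in RPMI with 10% FBS, then infected with X4-tropic HIV-1 LAI. Cultures were kept ± compound for 10-15 days. Every second day, 1/3 of supernatant was replaced with compound-containing medium, and RT activity was measured in supernatant. RN-18 served as positive control and untreated cells as negative control. There were ≥3 repeats; IC50 was calculated.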

The nature of data set [2]: (§3) Inhibition of X4-tropic HIV-1 LAI Vif infected in MT4 cells assessed as inhibition of viral replication incubated for 10 to 15 days measured on every second day by reverse transcriptase assay by reverse transcriptase assay. The data set is classed as cell-based, Human immunodeficiency virus 1. The settings on record: for IC50: mt4. The essentials:
as §2

For data set [3], the system named is Human immunodeficiency virus 1. Kind of data set: Inhibition of HIV-1 GFP tagged Vif expressed in 293FT cells co-expressing HA-tagged A3G assessed as upregulation of HA-A3G expression at 50 uM incubated for 16 hrs by immunoblotting assay. The data set is classed as cell-based. The essentials: (§4)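 293FT cells co-expressing HA-tagged A3G with GFP-tagged Vif or ΔVif were grown for 16 h with antagonist at 50 µM or without compound. Extracts were immunoblotted with anti-HA (A3G), anti-GFP (Vif) and anti-GAPDH antibodies. A3G and Vif levels were compared with untreated Vif-expressing cells. RN-18 served as positive control and choline chloride as a further control.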
On the technique in general: Immunoblotting shows a protein as a band on a membrane.

For data set [4], the system named is Human immunodeficiency virus 1. Kind of data set: Inhibition of HIV-1 GFP tagged Vif expressed in 293FT cells co-expressing HA-tagged A3G assessed as downregulation of GFP-Vif expression at 50 uM incubated for 16 hrs by immunoblotting assay. The data set is classed as cell-based. The essentials:
as §4

The next data set concerns H9. The description is as §1. To be noted: Human immunodeficiency virus 1. The data set is classed as cell-based. In short, it runs like this:
as §2

The subject of another data set is MT4. Described as §3. The data set is classed as cell-based. The settings on record: Human immunodeficiency virus 1. The essentials:
as §2

Data set [5] is described as follows: Inhibition of X4-tropic HIV-1 LAI Vif infected in CEM cells assessed as inhibition of viral replication incubated for 14 to 21 days measured on every other day by reverse transcriptase assay. The data set is classed as cell-based. The settings on record: Human immunodeficiency virus 1, LAI, CCRF-CEM.
Data set [6] in a line: Inhibition of X4-tropic HIV-1 LAI Vif infected in MT4 cells assessed as inhibition of viral replication incubated for 10 to 15 days measured on every other day by reverse transcriptase assay. To be noted: Human immunodeficiency virus 1, LAI.
Data set [7] in a line: Kinetic solubility at pH 5.0 by UV spectroscopic analysis. The data set is classed as physicochemical. To be noted: buffer.
Data set [8] can be described thus: Kinetic solubility at pH 6.2 by UV spectroscopic analysis. The settings on record: buffer. The data set is classed as physicochemical.
Data set [9] can be described thus: Permeability across synthetic membrane at pH 5.0 by PAMPA assay. The data set is classed as ADME. On the technique in general: In PAMPA a lipid-coated filter parts donor from acceptor wells.
The subject of another data set is Liver microsomes. Put plainly: Metabolic stability in human liver microsomes. The data set is classed as ADME, Microsome.
Data set [10] is described as follows: Permeability across synthetic membrane at pH 6.2 by PAMPA assay. The data set is classed as ADME.
Data set [11] deals with Plasma. Kind of data set: Metabolic stability in human plasma. The data set is classed as ADME, cell-free.
Data set [12] in a line: Permeability across synthetic membrane at pH 7.4 by PAMPA assay. The data set is classed as ADME.
In data set [13] the test system is Plasma. Kind of data set: Plasma protein binding in human. The data set is classed as ADME, cell-free.
Data set [14] can be described thus: Kinetic solubility at pH 7.2 by UV spectroscopic analysis. The data set is classed as physicochemical. The settings on record: buffer.
The nature of data set [15]: Cytotoxicity against human Fa2N-4 cells upto 50 uM by luminescence ATP detection assay. The data set is classed as cell-based.

pIC50: −log10 of the molar value. Calls of active or inactive are those of the source. The calls are words filed in the database; no cut-off is given here. Some results are limits rather than exact numbers.

Consider `CS(=O)(=O)Oc1ccccc1NC(=O)c1ccccc1Sc1ccc([N+](=O)[O-])cc1`, for which the pIC50 in data set [1] was 5.25. The IC50 entry in data set [2] is recorded as “Not Active”.

`COc1ccccc1NC(=O)c1ccccc1S(=O)(=O)c1ccc([N+](=O)[O-])cc1`: in [3], the “HA-A3G upregulation (active/not active)” value is “Active”. Further, the “GFP-Vif downregulation activity call” value in data set [4] was “Active”. Further, the pIC50 in [1] is 5.96. For the same compound, in [2], the IC50 result was “Not Active”.

Regarding `COc1ccccc1NC(=O)c1ccc(C)nc1Sc1ccc([N+](=O)[O-])cc1`, the “HA-A3G upregulation (active/not active)” value in data set [3] is “Active”. Besides, the “GFP-Vif downregulation activity call” value in [4] was “Active”. Moreover, the pIC50 in data set [1] was 5.82. In addition, the IC50 result in data set [2] is given as “Not Active”.

Consider `COc1ccccc1NC(=O)c1ccccc1Sc1ccc(C(=O)[O-])cc1.C[N+](C)(C)CCO`, for which the inhibition result in the data set with H9 and with MT4 was “inactive” in each case. In addition, the pIC50 in data set [1] is 6.00. Further, the IC50 result in [2] is “Not Active”.

For `COc1ccccc1NC(=O)c1ccccc1Sc1ccc([N+](=O)[O-])cc1`, the results for the negative logarithm of the IC50 (pIC50) in data set [5], in data set [6] and in [1] were 5.35, less than 4.00 and 5.22, respectively. Further, the “HA-A3G upregulation (active/not active)” value in [3] is “Active”. Besides, in [4], the “GFP-Vif downregulation activity call” value was “Active”. For the same compound, the IC50 entry in [2] is “Not Active”.

Regarding `COc1ccccc1NC(=O)c1ccccc1Cl`, the “HA-A3G upregulation (active/not active)” value in [3] was “inactive”. Moreover, the “GFP-Vif downregulation activity call” value in data set [4] was “inactive”. The IC50 result in [1] (h9) is reported as “Not Active”. Further, the pIC50 in data set [2] (Human immunodeficiency virus 1, LAI, MT4, read-out: IC50) is less than 4.30.

Consider `COc1ccccc1NC(=O)c1ccc(Sc2ccc([N+](=O)[O-])cc2)cc1Cl`, for which the “HA-A3G upregulation (active/not active)” value in [3] was “Active”. Moreover, the “GFP-Vif downregulation activity call” value in data set [4] is “Active”. Also, in [1], the negative-log IC50 (pIC50) was 5.60. Besides, the IC50 result in data set [2] was “Not Active”.

As to `O=C(Nc1ccccc1I)c1ccccc1Sc1ccc([N+](=O)[O-])cc1`, the pIC50 in data set [1] was 5.37. Besides, the IC50 result in [2] is listed as “Not Active”.

With `COC(=O)c1ccc(NC(=O)c2ccccc2Sc2ccc([N+](=O)[O-])cc2)c(OC)c1`, the pIC50 in data set [1] is 5.00. The IC50 result in data set [2] was “Not Active”.

`COc1ccccc1NC(=O)c1ccccc1S(=O)(=O)c1ccc(C(=O)[O-])cc1.C[N+](C)(C)CCO`: the Kinetic_solubility result in data set [7], in data set [8] and in [14] was “soluble” in each case. The values for the permeability entry in [9], in data set [10] and in [12] were “permeable”, “impermeable” and “impermeable”, respectively. The Stability result in the data set with Liver microsomes and with Plasma [11] was “Stable” each time. For the same compound, the “HA-A3G upregulation (active/not active)” value in data set [3] is “inactive”. Besides, the “GFP-Vif downregulation activity call” value in data set [4] was “inactive”. In addition, the pIC50 in [1] was 5.00. In the data set with Plasma [13], the PPB entry is listed as “Active”. The IC50 result in [2] was “Not Active”. Also, the Activity entry in data set [15] is on record as “Non-toxic”.

Take `COC(=O)c1ccc(Sc2ccccc2C(=O)Nc2ccccc2OC)cc1`: the inhibition entry in the data set with H9 and in the data set with MT4 was “inactive” each time.

On to `COc1ccccc1NC(=O)c1cccnc1Sc1ccc([N+](=O)[O-])cc1`, for which, in data set [1], the pIC50 is 5.00. In data set [2], the IC50 result is given as “Not Active”.
